# Positions count from the first letter of the chain named.
# Legend:
# Conditions in all cases: stereoisomer not certain
# OR2M4 (Homo sapiens) = molecular target: T1, OR2M4 (Homo sapiens) (UniProt Q96R27)
# T1 sequence (whole entry): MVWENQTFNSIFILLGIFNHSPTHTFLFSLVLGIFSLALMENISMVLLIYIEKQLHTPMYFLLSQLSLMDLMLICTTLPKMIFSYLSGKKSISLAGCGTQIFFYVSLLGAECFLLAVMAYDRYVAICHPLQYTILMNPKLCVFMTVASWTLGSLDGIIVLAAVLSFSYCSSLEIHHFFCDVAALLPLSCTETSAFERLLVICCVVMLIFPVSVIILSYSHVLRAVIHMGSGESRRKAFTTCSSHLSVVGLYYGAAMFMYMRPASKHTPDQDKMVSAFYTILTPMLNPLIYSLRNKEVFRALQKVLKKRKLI
# Procedure, shortened: (§1)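 Whether a receptor–molecule pair is responsive (active) rests on the original authors' judgment that its measured signal was statistically different from baseline. Pairs without that judgment are non-responsive (inactive). Sources used varied assay methods, commonly transient luciferase assays in mammalian cell lines.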
# OR2M5 (Homo sapiens) = molecular target: T2, OR2M5 (Homo sapiens) (UniProt A3KFT3)
# T2 sequence (whole entry): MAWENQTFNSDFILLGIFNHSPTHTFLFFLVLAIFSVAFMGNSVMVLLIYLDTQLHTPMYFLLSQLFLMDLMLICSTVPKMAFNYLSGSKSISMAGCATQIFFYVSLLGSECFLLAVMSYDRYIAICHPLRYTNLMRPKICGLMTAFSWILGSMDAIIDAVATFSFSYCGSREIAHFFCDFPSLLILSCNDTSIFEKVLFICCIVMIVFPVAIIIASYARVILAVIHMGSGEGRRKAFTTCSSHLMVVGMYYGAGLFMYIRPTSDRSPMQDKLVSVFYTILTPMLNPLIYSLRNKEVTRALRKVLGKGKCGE
# Procedure, shortened: as §1
# OR2M5 D11G = system: T3, OR2M5 D11G
# T3 sequence (whole entry): T2 sequence (whole entry) with D11G
# Procedure, shortened: as §1
# OR2M3 M302T = system: OR2M3 M302T
# Chain of OR2M3 M302T (as listed by the source, stated change not applied): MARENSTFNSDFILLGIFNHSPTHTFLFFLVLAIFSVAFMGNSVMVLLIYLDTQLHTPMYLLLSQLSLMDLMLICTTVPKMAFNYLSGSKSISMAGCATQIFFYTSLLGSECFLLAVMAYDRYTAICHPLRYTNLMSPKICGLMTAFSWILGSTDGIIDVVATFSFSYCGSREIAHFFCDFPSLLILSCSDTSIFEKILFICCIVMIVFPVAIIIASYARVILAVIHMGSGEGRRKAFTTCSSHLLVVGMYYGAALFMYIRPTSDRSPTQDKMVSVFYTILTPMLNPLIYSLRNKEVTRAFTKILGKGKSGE
# Procedure, shortened: as §1
# OR2M3 R266H = system: OR2M3 R266H
# Chain of OR2M3 R266H (as listed by the source, stated change not applied): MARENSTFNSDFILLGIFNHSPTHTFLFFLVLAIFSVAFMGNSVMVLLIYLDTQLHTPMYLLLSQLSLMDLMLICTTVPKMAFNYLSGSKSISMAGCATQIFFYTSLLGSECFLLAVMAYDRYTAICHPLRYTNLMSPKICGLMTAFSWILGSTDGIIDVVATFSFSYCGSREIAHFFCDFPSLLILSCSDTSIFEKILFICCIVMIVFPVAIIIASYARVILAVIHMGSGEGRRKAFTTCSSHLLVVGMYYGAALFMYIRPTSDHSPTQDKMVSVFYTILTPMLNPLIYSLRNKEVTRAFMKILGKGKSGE
# Procedure, shortened: as §1
# OR2M3 R293S = system: OR2M3 R293S
# Chain of OR2M3 R293S (as listed by the source, stated change not applied): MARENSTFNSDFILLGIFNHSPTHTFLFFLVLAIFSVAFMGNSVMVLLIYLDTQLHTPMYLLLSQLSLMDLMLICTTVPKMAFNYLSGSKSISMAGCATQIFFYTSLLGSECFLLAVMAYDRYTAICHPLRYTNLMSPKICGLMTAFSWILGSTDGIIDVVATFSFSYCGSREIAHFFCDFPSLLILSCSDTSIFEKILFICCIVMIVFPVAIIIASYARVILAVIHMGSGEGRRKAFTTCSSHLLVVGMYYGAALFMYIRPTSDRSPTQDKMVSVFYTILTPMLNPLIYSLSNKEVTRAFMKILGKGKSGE
# Procedure, shortened: as §1
# OR2M3 V78I = system: OR2M3 V78I
# Chain of OR2M3 V78I (as listed by the source, stated change not applied): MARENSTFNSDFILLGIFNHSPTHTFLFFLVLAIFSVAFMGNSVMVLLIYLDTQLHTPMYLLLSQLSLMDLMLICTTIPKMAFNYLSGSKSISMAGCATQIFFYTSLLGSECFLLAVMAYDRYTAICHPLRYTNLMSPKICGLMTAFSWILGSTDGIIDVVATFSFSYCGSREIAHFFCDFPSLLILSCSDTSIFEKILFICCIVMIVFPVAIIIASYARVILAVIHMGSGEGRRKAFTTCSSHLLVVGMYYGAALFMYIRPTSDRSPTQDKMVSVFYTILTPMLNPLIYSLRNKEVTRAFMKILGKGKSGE
# Procedure, shortened: as §1
# OR2M3 Y259H = system: OR2M3 Y259H
# Chain of OR2M3 Y259H (as listed by the source, stated change not applied): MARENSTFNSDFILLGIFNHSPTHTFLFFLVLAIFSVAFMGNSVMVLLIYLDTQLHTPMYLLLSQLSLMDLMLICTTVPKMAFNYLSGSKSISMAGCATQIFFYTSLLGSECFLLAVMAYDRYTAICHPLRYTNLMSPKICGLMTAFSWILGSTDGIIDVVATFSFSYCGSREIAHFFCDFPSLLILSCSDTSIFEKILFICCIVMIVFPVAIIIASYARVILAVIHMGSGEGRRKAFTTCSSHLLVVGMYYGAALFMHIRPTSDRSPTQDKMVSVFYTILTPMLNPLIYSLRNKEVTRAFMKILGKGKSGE
# Procedure, shortened: as §1
# OR2M5 A156G = system: OR2M5 A156G
# Chain of OR2M5 A156G (as listed by the source, stated change not applied): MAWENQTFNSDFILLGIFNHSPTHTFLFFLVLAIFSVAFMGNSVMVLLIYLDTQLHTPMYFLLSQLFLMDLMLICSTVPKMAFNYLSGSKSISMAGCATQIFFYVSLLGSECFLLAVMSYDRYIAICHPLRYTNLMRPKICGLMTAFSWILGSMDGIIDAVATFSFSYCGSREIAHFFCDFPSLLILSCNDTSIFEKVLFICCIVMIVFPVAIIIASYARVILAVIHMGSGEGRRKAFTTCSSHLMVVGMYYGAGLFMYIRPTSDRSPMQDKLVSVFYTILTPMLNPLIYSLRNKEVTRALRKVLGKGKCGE
# Procedure, shortened: as §1
# OR2M5 A160V = system: OR2M5 A160V
# Chain of OR2M5 A160V (as listed by the source, stated change not applied): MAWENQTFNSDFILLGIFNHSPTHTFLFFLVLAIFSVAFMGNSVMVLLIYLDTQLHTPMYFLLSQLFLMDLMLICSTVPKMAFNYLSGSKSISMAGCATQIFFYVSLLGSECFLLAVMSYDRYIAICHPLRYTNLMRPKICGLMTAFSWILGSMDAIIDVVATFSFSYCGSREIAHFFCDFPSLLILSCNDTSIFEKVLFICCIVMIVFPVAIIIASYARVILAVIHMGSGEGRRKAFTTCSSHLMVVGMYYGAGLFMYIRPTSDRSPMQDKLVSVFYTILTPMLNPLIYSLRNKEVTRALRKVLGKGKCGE
# Procedure, shortened: as §1
# 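Further: active if original authors judged signal statistically different from baseline.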
compound,measurement,setting,value
CC=CC(=O)C1C(C)=CCCC1(C)C (stereo not drawn),odorant receptor agonist call,OR2M4 (Homo sapiens),active
CC(C)CCCC(C)(C)O,odorant receptor agonist call,OR2M4 (Homo sapiens),inactive
CC(CO)CS (stereo not drawn),odorant receptor agonist call,OR2M4 (Homo sapiens),inactive
same,odorant receptor agonist call,OR2M5 (Homo sapiens),inactive
CCCCCCCCC(OC(C)=O)OC(C)=O,odorant receptor agonist call,OR2M4 (Homo sapiens),inactive
Cc1ccc(C(C)C)cc1O,odorant receptor agonist call,OR2M4 (Homo sapiens),inactive
CCCC(C)C(=O)OCC (stereo not drawn),odorant receptor agonist call,OR2M4 (Homo sapiens),inactive
CCCCCC1COCCC1OC(C)=O (stereo not drawn),odorant receptor agonist call,OR2M4 (Homo sapiens),inactive
COc1ccc(C)cc1,odorant receptor agonist call,OR2M4 (Homo sapiens),active
CC(=O)OCc1ccccc1,odorant receptor agonist call,OR2M4 (Homo sapiens),inactive
CC(C)=CCCC(C)=CCO,odorant receptor agonist call,OR2M4 (Homo sapiens),inactive
CCC(=O)C=CC1C(C)=CCCC1(C)C (stereo not drawn),odorant receptor agonist call,OR2M4 (Homo sapiens),inactive
CCCCC1CCC(=O)O1 (stereo not drawn),odorant receptor agonist call,OR2M4 (Homo sapiens),inactive
CCCCCC(S)C(C)CO (stereo not drawn),odorant receptor agonist call,OR2M4 (Homo sapiens),inactive
same,odorant receptor agonist call,OR2M5 (Homo sapiens),inactive
CC1=CCC2CC1C2(C)C (stereo not drawn),odorant receptor agonist call,OR2M4 (Homo sapiens),inactive
CC1=C(O)C(=O)C(C)O1 (stereo not drawn),odorant receptor agonist call,OR2M4 (Homo sapiens),inactive
same,odorant receptor agonist call,OR2M5 (Homo sapiens),inactive
same,odorant receptor agonist call,OR2M5 D11G,inactive
C=CC(C)(CCC=C(C)C)OC(C)=O (stereo not drawn),odorant receptor agonist call,OR2M4 (Homo sapiens),inactive
CC1CC(C)(c2ccccc2)CO1 (stereo not drawn),odorant receptor agonist call,OR2M4 (Homo sapiens),inactive
OCc1ccccc1,odorant receptor agonist call,OR2M4 (Homo sapiens),inactive
CC(C)(C)C1CCCCC1OCCCCO (stereo not drawn),odorant receptor agonist call,OR2M4 (Homo sapiens),inactive
Cc1cnc(C)c(C)n1,odorant receptor agonist call,OR2M4 (Homo sapiens),inactive
same,odorant receptor agonist call,OR2M5 (Homo sapiens),inactive
same,odorant receptor agonist call,OR2M5 D11G,inactive
CCCC(S)CCOC(C)=O (stereo not drawn),odorant receptor agonist call,OR2M4 (Homo sapiens),inactive
same,odorant receptor agonist call,OR2M5 (Homo sapiens),inactive
same,odorant receptor agonist call,OR2M5 D11G,inactive
CC(C)=CCCC(C)CC=O (stereo not drawn),odorant receptor agonist call,OR2M4 (Homo sapiens),inactive
CC1=C(O)C(=O)OC1C (stereo not drawn),odorant receptor agonist call,OR2M4 (Homo sapiens),inactive
same,odorant receptor agonist call,OR2M5 (Homo sapiens),inactive
same,odorant receptor agonist call,OR2M5 D11G,inactive
CC1CCCCCCCCCCCCC(=O)C1 (stereo not drawn),odorant receptor agonist call,OR2M5 (Homo sapiens),inactive
Cc1occc(=O)c1OC(=O)C(C)C,odorant receptor agonist call,OR2M4 (Homo sapiens),inactive
COC1CC2CC1C1CC(C=O)CC21 (stereo not drawn),odorant receptor agonist call,OR2M4 (Homo sapiens),inactive
CC(=O)C=CC1=C(C)CCCC1(C)C,odorant receptor agonist call,OR2M4 (Homo sapiens),inactive
CCC(S)C(C)CO (stereo not drawn),odorant receptor agonist call,OR2M3 M302T,active
same,odorant receptor agonist call,OR2M3 R266H,active
same,odorant receptor agonist call,OR2M3 R293S,active
same,odorant receptor agonist call,OR2M3 V78I,active
same,odorant receptor agonist call,OR2M3 Y259H,inactive
same,odorant receptor agonist call,OR2M4 (Homo sapiens),inactive
same,odorant receptor agonist call,OR2M5 (Homo sapiens),inactive
same,odorant receptor agonist call,OR2M5 A156G,inactive
same,odorant receptor agonist call,OR2M5 A160V,inactive
CCCCCC1C(=O)CCC1CC(=O)OC (stereo not drawn),odorant receptor agonist call,OR2M4 (Homo sapiens),inactive
CC1=NC(C)C(C)S1 (stereo not drawn),odorant receptor agonist call,OR2M4 (Homo sapiens),inactive
same,odorant receptor agonist call,OR2M5 (Homo sapiens),inactive
same,odorant receptor agonist call,OR2M5 D11G,inactive
CCC1OC(=O)C(O)=C1C (stereo not drawn),odorant receptor agonist call,OR2M4 (Homo sapiens),inactive
same,odorant receptor agonist call,OR2M5 (Homo sapiens),inactive
same,odorant receptor agonist call,OR2M5 D11G,inactive
C=CCOC(=O)COCCC(C)C,odorant receptor agonist call,OR2M4 (Homo sapiens),inactive
CC(=O)c1c(C)c([N+](=O)[O-])c(C(C)(C)C)c([N+](=O)[O-])c1C,odorant receptor agonist call,OR2M5 (Homo sapiens),inactive
CCC1OC(C)=C(O)C1=O (stereo not drawn),odorant receptor agonist call,OR2M4 (Homo sapiens),inactive
same,odorant receptor agonist call,OR2M5 (Homo sapiens),inactive
same,odorant receptor agonist call,OR2M5 D11G,inactive
CCCCCC(=O)C(C)C(C)=O (stereo not drawn),odorant receptor agonist call,OR2M4 (Homo sapiens),inactive
same,odorant receptor agonist call,OR2M5 (Homo sapiens),inactive
CCC=C(C)C(O)CCCCC (stereo not drawn),odorant receptor agonist call,OR2M4 (Homo sapiens),inactive
CCCCC(S)C(C)CO (stereo not drawn),odorant receptor agonist call,OR2M4 (Homo sapiens),inactive
same,odorant receptor agonist call,OR2M5 (Homo sapiens),inactive
CCc1ccc(CC(C)(C)C=O)cc1,odorant receptor agonist call,OR2M4 (Homo sapiens),inactive
CCCCCCC=CCCC=O,odorant receptor agonist call,OR2M4 (Homo sapiens),inactive
same,odorant receptor agonist call,OR2M5 (Homo sapiens),inactive
same,odorant receptor agonist call,OR2M5 D11G,inactive
CC(CC=O)c1ccc(C(C)(C)C)cc1 (stereo not drawn),odorant receptor agonist call,OR2M4 (Homo sapiens),inactive
